According to PubChem BioAssay AID602271 (Johns Hopkins Ion Channel Center, 2012):
The source made the active and inactive calls.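 How the source made its calls: active means changes KCNQ2 potassium channel current, up or down, at some tested dose, giving a fitted dose response; inactive means no effect at any dose or no dose response.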

Biological target: Potassium voltage-gated channel subfamily KQT member 2 (Rattus norvegicus) (UniProt O88943)
Test: rat KCNQ2 channel inhibitors, SAR follow-up, orthogonal assay, automated electrophysiology, CHO cells (AID 602271)
Details: automated patch clamp current; for current change %, negative = inhibition: at 30 µM (top of the series)
In short: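 Test system: CHO cells carrying KCNQ2 channels; Measured by: automated patch clamp, amphotericin B perforation, steady-state current at +40 mV; Probe or stimulus: depolarization from -90 mV to +40 mV, 2,000 ms; Dosing: multiple compound concentrations per compound; Evaluation: percent steady-state current change after compound versus pre-compound current.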

Sequence of Potassium voltage-gated channel subfamily KQT member 2 (Rattus norvegicus) (O88943 whole entry, looked up): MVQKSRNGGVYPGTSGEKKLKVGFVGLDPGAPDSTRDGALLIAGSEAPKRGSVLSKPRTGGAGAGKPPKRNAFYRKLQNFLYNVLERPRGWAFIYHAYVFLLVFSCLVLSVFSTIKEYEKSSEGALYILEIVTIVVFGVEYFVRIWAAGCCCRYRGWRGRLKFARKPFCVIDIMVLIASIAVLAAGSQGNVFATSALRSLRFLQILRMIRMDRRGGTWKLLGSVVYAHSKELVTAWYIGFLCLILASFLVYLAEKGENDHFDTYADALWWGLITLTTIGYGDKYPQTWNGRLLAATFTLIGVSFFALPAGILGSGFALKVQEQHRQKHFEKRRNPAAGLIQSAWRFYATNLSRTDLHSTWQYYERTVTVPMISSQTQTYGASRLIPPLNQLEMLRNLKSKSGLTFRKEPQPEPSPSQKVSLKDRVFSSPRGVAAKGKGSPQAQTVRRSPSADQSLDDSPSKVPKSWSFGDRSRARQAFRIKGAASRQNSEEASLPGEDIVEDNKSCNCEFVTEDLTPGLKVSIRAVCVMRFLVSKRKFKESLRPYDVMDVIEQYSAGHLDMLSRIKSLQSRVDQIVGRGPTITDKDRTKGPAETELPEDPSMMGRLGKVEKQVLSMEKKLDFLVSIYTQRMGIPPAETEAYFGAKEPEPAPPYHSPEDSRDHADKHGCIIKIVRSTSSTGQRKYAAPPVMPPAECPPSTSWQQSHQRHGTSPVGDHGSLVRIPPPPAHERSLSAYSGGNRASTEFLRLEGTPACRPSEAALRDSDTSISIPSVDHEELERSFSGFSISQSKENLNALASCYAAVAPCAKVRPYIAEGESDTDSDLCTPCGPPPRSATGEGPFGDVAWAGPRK

current change %, negative = inhibition | IC50 [µM] | Structure (SMILES)
 | 27.5 | CN(C)c1ccccc1NC(=O)Cc1cccc(Cl)c1
inactive |  | O=C(Cc1cccc(Cl)c1)Nc1ccccc1N1CCOCC1
inactive |  | O=C(Cc1cccc(Cl)c1)Nc1ccccc1F
inactive |  | O=C(Cc1cccc(Cl)c1)Nc1ccccc1N1CCCCCCC1
 | 7.09 | O=C(Cc1cccc(Cl)c1)Nc1ccccc1N1CCCCC1
 | 12.3 | O=C(Cc1cccc(Cl)c1)Nc1ccccc1-n1cccc1

More lines, now with the values behind:

Structure (SMILES) | current change %, negative = inhibition | IC50 [µM]
CCN(C)c1ccccc1NC(=O)Cc1cccc(Cl)c1 | inactive | 
O=C(Cc1cccc(Cl)c1)Nc1ccc(N2CCCC2)cc1 |  | 8.66
O=C(Cc1cccc(Cl)c1)Nc1cccc(F)c1F | inactive | 
O=C(Cc1cccc(Cl)c1)Nc1cccc2c1OCO2 | inactive | 
CCC(C(=O)N(C)c1ccccc1N1CCCC1)c1ccccc1 (configuration not stated) | inactive | 
O=C(Cc1cccc(Cl)c1)Nc1ccc(F)cc1F | inactive | 
O=C(Cc1cccc(Cl)c1)Nc1cccc(N2CCCC2)c1 |  | 1.02
O=C(Cc1cccc(Cl)c1)Nc1ccc(Cl)cc1Cl |  | 1.52
CN(C(=O)Cc1ccccc1)c1ccccc1N1CCCC1 | inactive | 
CN(Cc1ccccc1)c1ccccc1NC(=O)Cc1cccc(Cl)c1 | inactive | 
COc1ccc(NC(=O)Cc2cccc(Cl)c2)c(OC)c1 |  | 1.24
